From ChEMBL document CHEMBL3526048, “In vitro metabolism of rivoglitazone, a novel peroxisome proliferator-activated receptor γ agonist, in rat, monkey, and human liver microsomes and freshly isolated hepatocytes” (Drug Metab Dispos, 2011) come the findings set out here.

Series [1] has as its target T1, Cytochrome P450 3A4 (Homo sapiens, UniProt P08684). The series is described as follows: Activity of human CYP3A4 expressed in microsomes isolated from baculovirus infected insect cell assessed as enzyme-mediated compound formation treated with [14C]-rivoglitazone at 20 uM after 2 hrs by radio-HPLC/LC-MS/MS analysis in presence of NADPH-generating system. It is filed as ADME. The gist of the method:
(§1)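 Baculovirus-insect-cell microsomes expressing the human CYP (1 mg/ml protein) were incubated with [14C]rivoglitazone (20 μM) in 50 mM potassium phosphate (pH 7.4) or 100 mM Tris-HCl (pH 7.5) with an NADPH-generating system (2 mM NADP+, 20 mM glucose 6-phosphate, 2 units/ml G6PDH, 10 mM MgCl2) for 2 h at 37°C. Insect-cell control supersomes served as the control. Reactions were stopped with acetonitrile, and the concentrated supernatants were analysed by radio-HPLC, LC-MS and LC-MS/MS.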

A short description of series [2]: Drug metabolism in rat hepatocytes assessed as formation of 2-mercapto-3-(4-((6-methoxy-1-methyl-1H-benzo[d]imidazol-2-yl)methoxy)phenyl)propanoic acid at 30 uM after 3 hrs by radio-HPLC/LC-MS/MS analysis in presence of UDPGA, UDPGA/SAM and NADPH-generating system. Format: ADME, cell-based, Hepatocyte.
Series [3] concerns Liver microsome. The series can be described thus: Drug metabolism in Sprague-Dawley rat liver microsomes assessed as formation of 2-((4-((2,4-dioxothiazolidin-5-yl)methyl)phenoxy)methyl)-1-methyl-1H-benzo[d]imidazol-6-yl hydrogen sulfate at 20 uM by radio-HPLC/LC-MS/MS analysis. It is filed as ADME. On the technique in general: Microsomes from liver hold many membrane-bound enzymes, among them those of drug oxidation.

In series [4] the target is T2, Cytochrome P450 2D6 (Homo sapiens, UniProt P10635). The series can be described thus: Activity of human CYP2D6 expressed in microsomes isolated from baculovirus infected insect cell assessed as enzyme-mediated 5-(4-((6-methoxy-1H-benzo[d]imidazol-2-yl)methoxy)benzyl)thiazolidine-2,4-dione formation at 20 uM after 2 hrs by radio-HPLC/LC-MS/MS analysis in presence of NADPH-generating system and NADPH-generating system/SAM. Format: ADME.
T2 sequence (P10635 whole entry): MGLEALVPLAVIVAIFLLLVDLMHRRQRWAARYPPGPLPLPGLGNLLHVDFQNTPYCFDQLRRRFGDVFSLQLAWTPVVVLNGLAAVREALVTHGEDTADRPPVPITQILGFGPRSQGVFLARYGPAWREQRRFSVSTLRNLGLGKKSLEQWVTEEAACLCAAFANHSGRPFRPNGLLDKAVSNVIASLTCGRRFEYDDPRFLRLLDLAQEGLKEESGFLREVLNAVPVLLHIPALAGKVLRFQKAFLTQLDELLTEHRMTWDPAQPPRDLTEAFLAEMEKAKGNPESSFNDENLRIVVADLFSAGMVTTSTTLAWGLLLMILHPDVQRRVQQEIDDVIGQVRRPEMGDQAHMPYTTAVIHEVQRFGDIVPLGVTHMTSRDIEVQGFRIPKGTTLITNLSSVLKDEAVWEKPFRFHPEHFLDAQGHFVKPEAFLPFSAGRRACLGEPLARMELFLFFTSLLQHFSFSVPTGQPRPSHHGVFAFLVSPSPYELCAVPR

Series [5] concerns the target T2, Cytochrome P450 2D6. The series can be described thus: Activity of human CYP2D6 expressed in microsomes isolated from baculovirus infected insect cell assessed as enzyme-mediated 5-hydroxy-5-(4-((6-methoxy-1-methyl-1H-benzo[d]imidazol-2-yl)methoxy)benzyl)thiazolidine-2,4-dione formation at 20 uM after 2 hrs by radio-HPLC/LC-MS/MS analysis in presence of NADPH-generating system and NADPH-generating system/SAM. Format: ADME.

The target of series [6] is T3, Cytochrome P450 3A5 (Homo sapiens, UniProt P20815). The series can be described thus: Activity of human CYP3A5 expressed in microsomes isolated from baculovirus infected insect cell assessed as enzyme-mediated 3-(4-((6-methoxy-1-methyl-1H-benzo[d]imidazol-2-yl)methoxy)phenyl)-2-(methylsulfinyl)propanamide formation at 20 uM after 2 hrs by radio-HPLC/LC-MS/MS analysis in presence of NADPH-generating system/SAM. It is filed as ADME. Summed up: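 cDNA-expressed human CYP3A5 in baculovirus-insect-cell microsomes (1 mg/ml protein) was incubated with [¹⁴C]rivoglitazone (20 μM) in 50 mM potassium phosphate (pH 7.4) or 100 mM Tris-HCl (pH 7.5). NADPH-generating system: 2 mM NADP⁺, 20 mM glucose 6-phosphate, 2 units/ml G6PDH, 10 mM MgCl₂. Incubation ran 2 h at 37°C with shaking; insect-cell control supersomes served as control. Acetonitrile stop, supernatant concentrated, then radio-HPLC, LC-MS and LC-MS/MS.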
T3 sequence (P20815 whole entry): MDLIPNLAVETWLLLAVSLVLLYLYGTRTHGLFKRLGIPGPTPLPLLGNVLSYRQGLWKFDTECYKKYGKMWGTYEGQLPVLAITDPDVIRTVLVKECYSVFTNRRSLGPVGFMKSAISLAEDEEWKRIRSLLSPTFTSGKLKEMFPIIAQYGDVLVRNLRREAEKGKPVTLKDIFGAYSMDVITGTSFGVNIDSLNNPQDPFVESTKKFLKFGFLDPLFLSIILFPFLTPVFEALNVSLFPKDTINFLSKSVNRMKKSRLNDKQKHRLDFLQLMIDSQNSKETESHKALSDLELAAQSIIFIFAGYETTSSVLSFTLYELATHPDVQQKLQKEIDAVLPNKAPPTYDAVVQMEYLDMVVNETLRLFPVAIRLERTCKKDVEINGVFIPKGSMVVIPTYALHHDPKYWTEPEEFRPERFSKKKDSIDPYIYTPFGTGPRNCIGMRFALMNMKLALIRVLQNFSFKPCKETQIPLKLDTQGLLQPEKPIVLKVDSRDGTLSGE

Series [7] addresses T1, Cytochrome P450 3A4. The series can be described thus: Activity of human CYP3A4 expressed in microsomes isolated from baculovirus infected insect cell assessed as enzyme-mediated 3-(4-((6-methoxy-1-methyl-1H-benzo[d]imidazol-2-yl)methoxy)phenyl)-2-(methylsulfonyl)propanamide formation at 20 uM after 2 hrs by radio-HPLC/LC-MS/MS analysis in presence of NADPH-generating system/SAM. It is filed as ADME.

Series [8] addresses T3, Cytochrome P450 3A5. The series is described as follows: Activity of human CYP3A5 expressed in microsomes isolated from baculovirus infected insect cell assessed as enzyme-mediated 2-((4-((2,4-dioxothiazolidin-5-yl)methyl)phenoxy)methyl)-1-methyl-1H-benzo[d]imidazol-6-yl hydrogen sulfate formation at 20 uM after 2 hrs by radio-HPLC/LC-MS/MS analysis. Format: ADME. The gist of the method: as §1

For series [9], the system named is Liver microsome. The series is described as follows: Drug metabolism in Sprague-Dawley rat liver microsomes assessed as formation of 5-(4-((6-hydroxy-1-methyl-1H-benzo[d]imidazol-2-yl)methoxy)benzyl)thiazolidine-2,4-dione at 20 uM after 2 hrs by radio-HPLC/LC-MS/MS analysis in presence of NADPH-generating system and NADPH-generating system/SAM. It is filed as ADME.

A short description of series [10]: Drug metabolism in rat hepatocytes assessed as formation of (2S,3S,4S,5R,6R)-6-((1-carboxy-2-(4-((6-methoxy-1-methyl-1H-benzo[d]imidazol-2-yl)methoxy)phenyl)ethylthio)carbonylamino)-3,4,5-trihydroxytetrahydro-2H-pyran-2-carboxylic acid at 30 uM after 3 hrs by radio-HPLC/LC-MS/MS analysis in presence of UDPGA and UDPGA/SAM. It is filed as ADME, cell-based, Hepatocyte.

For a further series, the target named is Cytochrome P450 2C9 (Homo sapiens, UniProt P11712). The series is described as follows: Activity of human CYP2C9 expressed in microsomes isolated from baculovirus infected insect cell assessed as enzyme-mediated 2-amino-3-((1-carboxy-2-(4-((6-methoxy-1-methyl-1H-benzo[d]imidazol-2-yl)methoxy)phenyl)ethyl)disulfanyl)propanoic acid formation at 20 uM after 2 hrs by radio-HPLC/LC-MS/MS analysis. Format: ADME. The gist of the method: as §1
Sequence of Cytochrome P450 2C9 (P11712 whole entry): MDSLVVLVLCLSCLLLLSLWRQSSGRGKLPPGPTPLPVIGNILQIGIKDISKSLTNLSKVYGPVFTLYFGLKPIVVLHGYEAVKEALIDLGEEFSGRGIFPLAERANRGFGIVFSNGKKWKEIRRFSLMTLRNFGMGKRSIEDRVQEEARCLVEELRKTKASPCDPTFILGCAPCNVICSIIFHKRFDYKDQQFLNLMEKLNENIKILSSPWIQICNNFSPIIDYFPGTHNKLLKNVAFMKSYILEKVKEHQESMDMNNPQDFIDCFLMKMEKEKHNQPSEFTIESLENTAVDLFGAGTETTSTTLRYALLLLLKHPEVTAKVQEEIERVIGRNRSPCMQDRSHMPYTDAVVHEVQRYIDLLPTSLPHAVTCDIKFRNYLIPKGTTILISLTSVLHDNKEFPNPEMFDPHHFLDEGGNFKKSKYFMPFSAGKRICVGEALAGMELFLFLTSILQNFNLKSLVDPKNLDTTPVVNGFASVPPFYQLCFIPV

Series [11] is described as follows: Drug metabolism in monkey hepatocytes assessed as formation of 3-(4-((6-methoxy-1-methyl-1H-benzo[d]imidazol-2-yl)methoxy)phenyl)-2-(methylsulfonyl)propanamide at 30 uM after 3 hrs by radio-HPLC/LC-MS/MS analysis in presence of NADPH-generating system/SAM. The following applies: cynomolgus monkey.
Series [12] can be described thus: Drug metabolism in monkey hepatocytes assessed as formation of 5-(4-((6-hydroxy-1-methyl-1H-benzo[d]imidazol-2-yl)methoxy)benzyl)thiazolidine-2,4-dione at 30 uM after 3 hrs by radio-HPLC/LC-MS/MS analysis in presence of NADPH-generating system and NADPH-generating system/SAM. To be noted: cynomolgus monkey.

Structures are written as SMILES.

T1 sequence (P08684 whole entry): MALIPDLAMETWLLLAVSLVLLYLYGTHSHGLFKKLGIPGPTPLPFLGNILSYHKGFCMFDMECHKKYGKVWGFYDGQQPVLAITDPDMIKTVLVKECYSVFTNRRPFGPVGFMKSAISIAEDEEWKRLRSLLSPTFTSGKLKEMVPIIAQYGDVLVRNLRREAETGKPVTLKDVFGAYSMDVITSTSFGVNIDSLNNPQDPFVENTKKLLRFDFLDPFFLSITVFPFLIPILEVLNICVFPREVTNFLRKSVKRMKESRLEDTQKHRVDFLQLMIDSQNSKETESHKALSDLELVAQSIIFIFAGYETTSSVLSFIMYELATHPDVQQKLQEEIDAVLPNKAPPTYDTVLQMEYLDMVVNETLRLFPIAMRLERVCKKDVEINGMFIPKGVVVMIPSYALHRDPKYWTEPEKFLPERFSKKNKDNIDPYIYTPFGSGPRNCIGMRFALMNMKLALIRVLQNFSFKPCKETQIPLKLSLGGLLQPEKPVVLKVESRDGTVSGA

For `COc1ccc2nc(COc3ccc(CC(S)C(=O)O)cc3)n(C)c2c1` (stereo not drawn), on Cytochrome P450 3A4 [1], the Drug metabolism result is “metabolite_detected”.

`COc1ccc2nc(COc3ccc(C[14CH]4SC(=O)NC4=O)cc3)n(C)c2c1.Cl` (racemic): the Drug metabolism result was “metabolite_not_detected” in [2]; “metabolite_not_detected” with Liver microsome [3]; “metabolite_detected” at Cytochrome P450 2D6 [4]; “metabolite_detected” on Cytochrome P450 2D6 [5]; “metabolite_not_detected” at Cytochrome P450 3A5 [6]; “metabolite_not_detected” at Cytochrome P450 3A4 [7]. In addition, the Drug metabolism entry on Cytochrome P450 3A5 [8] is recorded as “metabolite_not_detected”; in the series with Liver microsome [9], “metabolite_detected”; in series [10], “metabolite_detected”; on Cytochrome P450 2C9, “metabolite_not_detected”; in [11], “metabolite_not_detected”; in series [12], “metabolite_detected”.
